Laboratory results taken from ChEMBL document CHEMBL1156237, “Antiviral activity of benzimidazole derivatives. II. Antiviral activity of 2-phenylbenzimidazole derivatives” (Bioorg Med Chem, 2010).
Activity calls are given as the source filed them. How the calls were made is not given here.

Test system: Bovine viral diarrhea virus 1
Assay: Antiviral activity against Bovine viral diarrhea virus NADL infected in MDBK cells assessed as protection from virus-induced cytopathogenicity after 3 to 4 days by MTT method
Assay type: functional, organism-based, Bovine viral diarrhea virus 1-NADL
Details: Bovine viral diarrhea virus isolates and strains, MDBK
Outline: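 Cytopathogenicity protection assay. MDBK cells at 3 × 10^4/well, grown overnight to confluence. Infected with BVDV NADL at m.o.i. 0.01 in MEM-E with 0.5% inactivated FBS, 1 mM Na pyruvate and 1% kanamycin. Serial compound dilutions added after 1 h. After 3–4 days at 37 °C, viability read by MTT; EC50 is the concentration giving 50% protection.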

| SMILES | EC50 [µM] |
| --- | --- |
| Fc1ccc(-c2nc3cc(C(F)(F)F)ccc3[nH]2)cc1 | > 19 |
| Fc1cccc(F)c1-c1nc2cc(C(F)(F)F)ccc2[nH]1 | > 100 |
| O=[N+]([O-])c1ccccc1-c1nc2ccccc2[nH]1 | > 100 |
| COc1ccc(-c2nc3cc([N+](=O)[O-])ccc3[nH]2)c(OC)c1 | 45 |

Test system: Yellow fever virus
Assay: Antiviral activity against Yellow fever virus 17D infected in BHK cells assessed as protection from virus-induced cytopathogenicity after 3 to 4 days by MTT method
Assay type: functional, organism-based
Details: not given

| SMILES | EC50 [µM] |
| --- | --- |
| Fc1ccc(-c2nc3cc(C(F)(F)F)ccc3[nH]2)cc1 | > 25 |
| Fc1cccc(F)c1-c1nc2cc(C(F)(F)F)ccc2[nH]1 | > 100 |
| O=[N+]([O-])c1ccccc1-c1nc2ccccc2[nH]1 | > 100 |
| COc1ccc(-c2nc3cc([N+](=O)[O-])ccc3[nH]2)c(OC)c1 | > 100 |

Test system: Human alphaherpesvirus 1
Assay: Antiviral activity against HSV1 KOS infected in african green monkey Vero cells after 3 days by plaque reduction assay
Assay type: functional, organism-based
Details: Human alphaherpesvirus 1, KOS, 72 h
Outline: (§1)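 Plaque reduction assay. Vero 76 cells at 2 × 10^5/well, grown overnight to confluence in D-MEM with 10% FBS. Infected 2 h with 50–100 PFU/well, unadsorbed virus removed. Overlay of D-MEM with 1% inactivated FBS and 0.75% methylcellulose, with or without serial compound dilutions. Incubated at 37 °C for 3 days (HSV-1 KOS, CVB-2 Ohio-1) or 5 days (RSV A2). Fixed and stained with crystal violet in 50% ethanol; plaques counted; EC50 by linear regression.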

| SMILES | EC50 [µM] |
| --- | --- |
| Fc1ccc(-c2nc3cc(C(F)(F)F)ccc3[nH]2)cc1 | > 60 |
| Fc1cccc(F)c1-c1nc2cc(C(F)(F)F)ccc2[nH]1 | > 25 |
| O=[N+]([O-])c1ccccc1-c1nc2ccccc2[nH]1 | > 100 |
| COc1ccc(-c2nc3cc([N+](=O)[O-])ccc3[nH]2)c(OC)c1 | > 100 |

Test system: Respiratory syncytial virus
Assay: Antiviral activity against RSV A2 infected in african green monkey Vero cells after 5 days by plaque reduction assay
Assay type: functional, organism-based
Details: human respiratory syncytial virus, A2, Vero, 120 h
Outline: as §1

| SMILES | EC50 [µM] |
| --- | --- |
| Fc1ccc(-c2nc3cc(C(F)(F)F)ccc3[nH]2)cc1 | > 60 |
| Fc1cccc(F)c1-c1nc2cc(C(F)(F)F)ccc2[nH]1 | > 25 |
| O=[N+]([O-])c1ccccc1-c1nc2ccccc2[nH]1 | 40 |
| COc1ccc(-c2nc3cc([N+](=O)[O-])ccc3[nH]2)c(OC)c1 | > 100 |

Test system: Vaccinia virus
Assay: Antiviral activity against Vaccinia virus Elstree-Lister infected in african green monkey Vero cells after 3 days by plaque reduction assay
Assay type: functional, organism-based
Details: Orthopoxvirus vaccinia, 72 h

| SMILES | EC50 [µM] |
| --- | --- |
| Fc1ccc(-c2nc3cc(C(F)(F)F)ccc3[nH]2)cc1 | 8 |
| Fc1cccc(F)c1-c1nc2cc(C(F)(F)F)ccc2[nH]1 | > 25 |
| O=[N+]([O-])c1ccccc1-c1nc2ccccc2[nH]1 | > 100 |
| COc1ccc(-c2nc3cc([N+](=O)[O-])ccc3[nH]2)c(OC)c1 | > 100 |

Test system: Human immunodeficiency virus 1
Assay: Antiviral activity against HIV1 3B infected in human MT4 cells assessed as protection from virus-induced cytopathogenicity after 4 days by MTT method
Assay type: functional, organism-based
Details: not given
Outline: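 MT-4 cells, 1 × 10^4/well in RPMI with or without serial compound dilutions, infected with HIV-1 IIIB, 100 CCID50 (m.o.i. 0.01). Protection from virus-induced cytopathogenicity read by MTT.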

| SMILES | Activity |
| --- | --- |
| Fc1ccc(-c2nc3cc(C(F)(F)F)ccc3[nH]2)cc1 | inactive |
| Fc1cccc(F)c1-c1nc2cc(C(F)(F)F)ccc2[nH]1 | inactive |
| O=[N+]([O-])c1ccccc1-c1nc2ccccc2[nH]1 | inactive |
| COc1ccc(-c2nc3cc([N+](=O)[O-])ccc3[nH]2)c(OC)c1 | inactive |

Test system: Poliovirus 1
Assay: Antiviral activity against Polio virus type1 Sabin strain Chat infected in african green monkey Vero cells after 2 days by plaque reduction assay
Assay type: functional, organism-based, Human poliovirus 1 strain Sabin
Details: Enterovirus C, 48 h

| SMILES | EC50 [µM] |
| --- | --- |
| Fc1ccc(-c2nc3cc(C(F)(F)F)ccc3[nH]2)cc1 | > 60 |
| Fc1cccc(F)c1-c1nc2cc(C(F)(F)F)ccc2[nH]1 | > 25 |
| O=[N+]([O-])c1ccccc1-c1nc2ccccc2[nH]1 | > 100 |
| COc1ccc(-c2nc3cc([N+](=O)[O-])ccc3[nH]2)c(OC)c1 | > 100 |

Test system: not listed separately
Assay: Cytotoxicity against BHK cells after 48 to 96 hrs by MTT assay
Assay type: cell-based, Mesocricetus auratus
Details: hamster
Outline: (§2)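 Cell seeding: MDBK at 6 × 10^5 cells/mL in MEM-E with 10% horse serum and 1 mM Na pyruvate; BHK at 1 × 10^6 cells/mL in MEM-E with 10% FBS. Serial compound dilutions, 37 °C, 5% CO2. Viability of mock-infected cells by MTT after 48–96 h; CC50 is the concentration reducing viability by 50%.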

| SMILES | CC50 [µM] |
| --- | --- |
| Fc1ccc(-c2nc3cc(C(F)(F)F)ccc3[nH]2)cc1 | 25 |
| Fc1cccc(F)c1-c1nc2cc(C(F)(F)F)ccc2[nH]1 | ≥ 100 |
| O=[N+]([O-])c1ccccc1-c1nc2ccccc2[nH]1 | > 100 |
| COc1ccc(-c2nc3cc([N+](=O)[O-])ccc3[nH]2)c(OC)c1 | > 100 |

Test system: not listed separately
Assay: Cytotoxicity against african green monkey Vero cells
Assay type: cell-based
Details: chlorocebus sabaeus
Outline: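 Vero 76 monolayers exposed to serial compound dilutions, run in parallel on the same 24-well plates as the plaque-reduction assays. CC50 is the concentration reducing viability of mock-infected cells by 50%.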

| SMILES | CC50 [µM] |
| --- | --- |
| Fc1ccc(-c2nc3cc(C(F)(F)F)ccc3[nH]2)cc1 | 60 |
| Fc1cccc(F)c1-c1nc2cc(C(F)(F)F)ccc2[nH]1 | 25 |
| O=[N+]([O-])c1ccccc1-c1nc2ccccc2[nH]1 | > 100 |
| COc1ccc(-c2nc3cc([N+](=O)[O-])ccc3[nH]2)c(OC)c1 | > 100 |

Test system: not listed separately
Assay: Cytotoxicity against human MT4 cells after 96 hrs by MTT assay
Assay type: cell-based
Details: MT4 cells
Outline: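 Exponentially growing MT-4 cells at 1 × 10^5 cells/mL in RPMI-1640 with 10% FCS, exposed to serial compound dilutions at 37 °C, 5% CO2. Viability by MTT after 96 h; CC50 is the concentration reducing viability of mock-infected cells by 50%.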

| SMILES | CC50 at 96 h [µM] |
| --- | --- |
| Fc1ccc(-c2nc3cc(C(F)(F)F)ccc3[nH]2)cc1 | 22 |
| Fc1cccc(F)c1-c1nc2cc(C(F)(F)F)ccc2[nH]1 | 100 |
| O=[N+]([O-])c1ccccc1-c1nc2ccccc2[nH]1 | 60 |
| COc1ccc(-c2nc3cc([N+](=O)[O-])ccc3[nH]2)c(OC)c1 | > 100 |

Test system: Coxsackievirus B2
Assay: Antiviral activity against Human coxsackievirus B2 Ohio-1 infected in african green monkey Vero cells after 3 days by plaque reduction assay
Assay type: functional, organism-based, Coxsackievirus B2 (strain Ohio-1)
Details: Enterovirus B, Vero, 72 h
Outline: as §1

| SMILES | EC50 [µM] |
| --- | --- |
| Fc1ccc(-c2nc3cc(C(F)(F)F)ccc3[nH]2)cc1 | 13 |
| Fc1cccc(F)c1-c1nc2cc(C(F)(F)F)ccc2[nH]1 | > 25 |
| O=[N+]([O-])c1ccccc1-c1nc2ccccc2[nH]1 | > 100 |
| COc1ccc(-c2nc3cc([N+](=O)[O-])ccc3[nH]2)c(OC)c1 | > 100 |

Test system: not listed separately
Assay: Cytotoxicity against MDBK cells after 48 to 96 hrs by MTT assay
Assay type: cell-based, Bos taurus
Details: cattle, MDBK cells
Outline: as §2

| SMILES | CC50 [µM] |
| --- | --- |
| Fc1ccc(-c2nc3cc(C(F)(F)F)ccc3[nH]2)cc1 | 19 |
| Fc1cccc(F)c1-c1nc2cc(C(F)(F)F)ccc2[nH]1 | ≥ 100 |
| O=[N+]([O-])c1ccccc1-c1nc2ccccc2[nH]1 | > 100 |
| COc1ccc(-c2nc3cc([N+](=O)[O-])ccc3[nH]2)c(OC)c1 | > 100 |

Test system: Vesicular stomatitis virus
Assay: Antiviral activity against VSV Indiana lab infected in african green monkey Vero cells after 2 days by plaque reduction assay
Assay type: functional, organism-based
Details: not given

| SMILES | Activity |
| --- | --- |
| Fc1ccc(-c2nc3cc(C(F)(F)F)ccc3[nH]2)cc1 | inactive |
| Fc1cccc(F)c1-c1nc2cc(C(F)(F)F)ccc2[nH]1 | inactive |
| O=[N+]([O-])c1ccccc1-c1nc2ccccc2[nH]1 | inactive |
| COc1ccc(-c2nc3cc([N+](=O)[O-])ccc3[nH]2)c(OC)c1 | inactive |
